Source: PubChem BioAssay (several laboratories)
Yeast growth inh: chemicals that inhibit yeast BB579 growth in restrictive medium (lifespan-shortening candidates) | S. cerevisiae BB579 growth, OD615, 48 h | 140,000 compounds, 0.51% hits | inhibition, % at 10 µM;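 active = inhibition above a set limit, 3 SD over the mean compound inhibition, cut at about 44% in these data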
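System: DeaD yeast strain BB579; buffer or medium: CSMM-D dextrose restrictive medium; technique: OD at 615 nm; schedule: 4 h cell preincubation, 48 h compound exposure, 30 °C humidified; doses: single 10 µM dose; controls: amphotericin B 10 µg/mL, positive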
WT yeast gro inh: growth inhibition of WT yeast, mitochondrial fusion screen; mitochondrial fusion phenotypic screen, WT strain; inhibition, % at 10 µM; 190,000 compounds, 2.1% hits; AID 1362; in the data active = inhibition above about 58%; tested in S. cerevisiae
RAM network inh: yeast RAM network inhibition; 190,000 compounds, 1.8% hits; inhibition, % at 50 µM; S. cerevisiae dse1pr::URA3 reporter, 5-FOA growth OD615, 2 d; analog-sensitive cbk1-as2 kinase mutant strain;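 active = inhibition above a set limit, 3 SD over mean compound inhibition, cut at about 8.4% in these data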;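 note: inhibition rescues growth on 5-FOA so higher OD means more RAM inhibition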
Measles CPE: protection of cells from measles virus; protection (pct of control), % at 4 µM; Measles virus-infected cells, CPE protection, absorbance; 140,000 compounds, 1.5% hits; AID 841; in the data active = protection mostly above about 24%, no sharp cut-off; inactive = mostly below about 26%
DAT uptake mod: human DAT dopamine uptake with cocaine, either direction; AID 449768; LLC-PK1 hDAT cells, [14C]-dopamine uptake with cocaine IC80; actives deviate in either direction; 110,000 compounds, 1.3% hits; B-score at 10 µM;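 active = Z score or B-score, a plate-position-corrected score, falls beyond the plate's 99.7% confidence bounds, in either direction; inactive = both scores lie inside the 99.7% bounds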
Target sequence (Q01959 whole entry, looked up): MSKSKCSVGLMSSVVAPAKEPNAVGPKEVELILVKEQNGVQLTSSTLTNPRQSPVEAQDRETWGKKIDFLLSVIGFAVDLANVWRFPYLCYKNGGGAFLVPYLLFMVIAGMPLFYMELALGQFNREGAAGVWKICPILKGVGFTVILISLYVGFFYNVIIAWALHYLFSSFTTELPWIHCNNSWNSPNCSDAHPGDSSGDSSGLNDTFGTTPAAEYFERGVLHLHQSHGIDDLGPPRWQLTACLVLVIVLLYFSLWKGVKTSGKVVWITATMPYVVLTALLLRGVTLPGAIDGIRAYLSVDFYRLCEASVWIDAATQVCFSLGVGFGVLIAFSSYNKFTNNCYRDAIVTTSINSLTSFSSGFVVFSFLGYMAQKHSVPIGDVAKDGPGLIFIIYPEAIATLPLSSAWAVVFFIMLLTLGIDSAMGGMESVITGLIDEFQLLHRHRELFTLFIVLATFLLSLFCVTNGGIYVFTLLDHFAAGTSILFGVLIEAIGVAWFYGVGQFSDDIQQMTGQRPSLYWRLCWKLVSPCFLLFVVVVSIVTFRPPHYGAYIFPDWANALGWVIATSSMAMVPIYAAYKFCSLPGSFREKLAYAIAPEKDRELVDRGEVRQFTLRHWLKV
Yeast life ext: yeast lifespan extension | 130,000 compounds, 0.68% hits | S. cerevisiae growth with nicotinamide, OD615; deaD strain in restrictive glucose medium | AID 775 | inhibition of the nicotinamide effect, % at 10 µM;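 active = inhibition above a set limit, placed 3 SD over the median of all compounds, cut at about 26% in these data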
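Measured by: optical density (absorbance) at 615 nm; System: modified budding yeast, DeaD strain; Medium: restrictive CSMM-D dextrose medium; Timing: 4 h preincubation then 48 h treatment at 30 °C.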
Hits are given with their value; n = inactive; x = no result given. Hits are enriched below; roughly 6.1% of the tested compounds scored in any of these assays.

SMILES	Yeast growth inh	WT yeast gro inh	RAM network inh	Measles CPE	DAT uptake mod	Yeast life ext
CCCCn1c(CNC(=O)CCC)nc2ccccc21	n	n	n	n	n	n
Nc1ncnc2nc(SCCN3CCCCC3)[nH]c12	n	n	n	n	x	n
O=C(CSC1=NC2(CCCCCC2)N=C1c1ccccc1)Nc1ccc2c(c1)OCCO2	n	58	n	n	x	n
CC(C)OC(=O)c1cc2c(ccn2C)n1CC(=O)N1CCC(Cc2ccccc2)CC1	n	n	n	n	2.23	n
C#Cc1ccc([C@H]2C=C(C(=O)N3CCN(Cc4ccccc4)CC3)O[C@@H](OCC)[C@@H]2CCCO)cc1	x	n	n	x	2.69	x
Cc1[nH]oc(=O)c1N=Nc1ccccc1	n	n	n	n	x	32
O=c1c2sccc2nc(SCc2ccc([N+](=O)[O-])cc2)n1Cc1ccccn1	n	n	n	n	x	n
CN1C(=O)c2cccc3c(Cl)ccc(c23)C1=O	61	n	n	n	n	n
CCNC(=S)N1CCN(CCN=CC2=C(O)CC(c3cccs3)CC2=O)CC1 (stereo unspecified)	n	n	n	n	n	n
Fc1ccccc1Cc1noc(CN2CCC(OCc3cccnc3)CC2)n1	x	n	n	x	x	x
Cc1cc(C)c(C#N)c(SCC(=O)c2ccc(Cl)cc2Cl)n1	n	n	n	n	n	n
CCc1nnc(NC(=O)C2Cc3ccccc3CN2S(=O)(=O)c2ccc(C)cc2)s1 (stereo unspecified)	n	78.7	n	n	n	n
Cc1ccccc1-n1c(SCC(N)=O)nc2sc(-c3ccccc3)cc2c1=O	n	n	n	n	3	n
Clc1ccc(-c2n[nH]c3c2CCCC3)cc1	x	62	n	x	x	x
Cc1cc(C)nc(NC2=NCC(=O)N2c2ccc3c(c2)OCCO3)n1	n	95	n	n	n	n
Cc1ccc(OCC(=O)N/N=C/C=C/c2ccco2)cc1	n	n	n	n	n	n
C=C(C)C1CC=C(C)/C(=N/NC(=O)COc2ccccc2Cl)C1 (stereo unspecified)	n	58	n	n	x	n
COc1cccc(N2CCN(Cc3nc4ccccc4c(=O)[nH]3)CC2)c1	n	n	n	n	2.2	n
CCOC(=O)c1cnn(-c2nc(-c3ccc(F)cc3)cs2)c1C(F)(F)F	n	x	9.2	n	n	n
COc1ccc(N(CC(=O)N2CCc3ccccc32)S(=O)(=O)c2c(C)nn(C)c2C)cc1	n	n	8.9	n	n	n
CC1CCCC(NC(=O)COC(=O)CCc2ccccc2)C1C (stereo unspecified)	x	n	n	x	x	x
CCOC(=O)CCc1c(C)nc(SCC(=O)O)c(C#N)c1C	n	n	n	32	n	n
O=C(NC(CCl)c1ccccc1)c1ccc(Cl)cc1 (stereo unspecified)	x	n	n	x	x	x
O=C(Nc1ccc2nc(SCc3ccc(Cl)cc3)sc2c1)c1ccccc1C(=O)N1CCOCC1	n	n	n	n	-7.1	n
CC(C)(C)CNc1cc(N2CCCC2)ccc1[N+](=O)[O-]	n	n	n	n	n	n
SMILES	Yeast growth inh	WT yeast gro inh	RAM network inh	Measles CPE	DAT uptake mod	Yeast life ext
Fc1cccc(Cc2noc(CN3CCC(c4ccncc4)CC3)n2)c1	x	n	n	x	x	x
CCc1ccc2[nH]c(=O)c(CN(CCCN3CCOCC3)C(=O)Nc3cccc(Cl)c3)cc2c1	n	n	n	n	3.3	n
COc1ccc(NCc2nnc(SCC(=O)c3ccc(OC)cc3)o2)cc1	n	n	n	38	n	n
CCOC(=O)C1=C(O)C(=O)NC(c2ccccc2)=C(OC2CCCCC2)C1	n	n	n	n	x	n
Cc1ccc2occ(C(c3nnnn3Cc3ccccc3)N3CCOCC3)c(=O)c2c1 (stereo unspecified)	n	n	n	n	n	26.1
CCn1c(SCC(=O)N2CCCC2)nc2c(c1=O)SC(C)C2 (stereo unspecified)	n	n	n	n	n	n
CC(=O)Nc1nc(C)c(Oc2ccccc2)c(=O)[nH]1	n	n	n	n	n	81
CCOC(=O)C1(S(=O)(=O)c2ccc(Cl)cc2)CCN(Cc2ccc(Cl)cc2)CC1	n	71.5	n	n	n	n
NC(N)=NC(N)=Nc1ccc2ccccc2c1	x	n	n	x	x	x
Cc1cc2sc(C(=O)O)c(C)c2s1	58	n	n	n	n	x
CC(=O)N(C)c1nc(N)n(-c2ccccc2)n1	x	n	n	x	x	x
Oc1ccccc1N=Nc1nc(-c2ccccc2)c(-c2ccccc2)[nH]1	n	n	8.6	n	n	n
Cc1cc(CN2CCOCC2)c(O)c(C2(C)CCCCC2)c1	n	85	n	n	n	n
Cc1c([N+](=O)[O-])nnn1-c1cc(Cl)cc(Cl)c1	x	n	n	x	x	x
CCN1C=CC(=C2C(=O)c3ccccc3C2=O)C=C1	n	n	n	40	n	n
O=C(CSc1nnc(SCc2ccccc2)s1)N/N=C/C=C\c1ccco1	n	n	11	n	x	n
CCCCOC(=O)CCNc1n[nH]c(=O)[nH]c1=O	n	n	n	56	n	n
Cn1cc(CN(CCCN2CCOCC2)C(=S)Nc2cccc(Cl)c2)c2ccccc21	n	n	n	n	x	n
Cc1ccc(N/N=C/c2c(O)cc(C)oc2=O)cc1	96	n	n	n	n	n
O=C(N/N=C1/CCc2ccccc21)C1CC1	x	n	n	x	x	x
Cc1c(NC(=O)CSc2ccc(Cl)cc2)cccc1-c1nc2cc(Cl)ccc2o1	n	n	n	n	x	n
O=C(NNC(=O)C1CCN(Cc2ccc(Cl)c(Cl)c2)CC1)c1cccs1	x	n	n	x	x	x
CCN1CCN(C(=O)c2ccc3c(c2)N(Cc2ccc(F)cc2)C(=O)c2ccccc2S3=O)CC1 (stereo unspecified)	n	n	n	n	n	n
CCN1CCN(c2cc(C)c3cc(NC(=O)Cc4ccc(OC)c(OC)c4)ccc3n2)CC1	n	n	n	n	3.1	n
CC(C)(C)c1ccccc1OCCCCCn1ccnc1	x	n	n	x	x	x
O=C(c1c[nH]c(C(=O)C(Cl)(Cl)Cl)c1)c1ccccc1Cl	67	n	n	n	n	90
COc1ccccc1NC(=O)C1CCCN(c2nc(C)cc(C)n2)C1 (stereo unspecified)	n	n	n	33	n	x
COCCCNC(=O)c1cccc(C(=O)NCCCOC)c1	n	66	n	23	n	n
COc1ccc(C2C(C(=O)NCCCN3CCOCC3)c3ccccc3C(=O)N2c2ccc(OC)cc2)cc1 (stereo unspecified)	x	n	n	x	x	x
CCc1nnc(NC(=O)CSc2nnc(CNc3ccc(C)cc3)n2C)s1	x	n	n	x	x	x
